ChEMBL document CHEMBL3108700, “Designing anti-inflammatory drugs from parasitic worms: a synthetic small molecule analogue of the Acanthocheilonema viteae product ES-62 prevents development of collagen-induced arthritis” (J Med Chem, 2013)
Calls of active or inactive are those of the source. Unless noted, the rule behind the calls is not given here.

Legend:
Mus musculus [1] = species: Mus musculus; test: Inhibition of TLR4/IL-1R in BALB/c mouse BMDM assessed as downregulation of LPS-stimulated MyD88 protein expression at 5 ug/mL after 20 hrs by Western blotting analysis relative to control
In short: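 Bone marrow macrophages were treated 20 h with medium, compound (1 or 5 μg/mL) or LPS (100 ng/mL) and lysed in modified RIPA buffer. Protein (30 μg) was separated on Bis-Tris gels, and MyD88 and GAPDH were detected by Western blot with ECL. Densitometric MyD88:GAPDH ratio was normalized to the RPMI value, from six analyses.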

[2] = target: T1, Toll-like receptor 4 (Mus musculus) (UniProt Q9QUK6); test: Inhibition of TLR4 in ovalbumin pulsed C57BL/6 mouse BMDC co-cultured with OT-2 CD4+ T cells assessed as reduction of LPS-induced IL-17 production at 5 ug/mL after 3 days by ELISA; assay type: cell-based; settings: T-cell
T1 sequence (whole entry): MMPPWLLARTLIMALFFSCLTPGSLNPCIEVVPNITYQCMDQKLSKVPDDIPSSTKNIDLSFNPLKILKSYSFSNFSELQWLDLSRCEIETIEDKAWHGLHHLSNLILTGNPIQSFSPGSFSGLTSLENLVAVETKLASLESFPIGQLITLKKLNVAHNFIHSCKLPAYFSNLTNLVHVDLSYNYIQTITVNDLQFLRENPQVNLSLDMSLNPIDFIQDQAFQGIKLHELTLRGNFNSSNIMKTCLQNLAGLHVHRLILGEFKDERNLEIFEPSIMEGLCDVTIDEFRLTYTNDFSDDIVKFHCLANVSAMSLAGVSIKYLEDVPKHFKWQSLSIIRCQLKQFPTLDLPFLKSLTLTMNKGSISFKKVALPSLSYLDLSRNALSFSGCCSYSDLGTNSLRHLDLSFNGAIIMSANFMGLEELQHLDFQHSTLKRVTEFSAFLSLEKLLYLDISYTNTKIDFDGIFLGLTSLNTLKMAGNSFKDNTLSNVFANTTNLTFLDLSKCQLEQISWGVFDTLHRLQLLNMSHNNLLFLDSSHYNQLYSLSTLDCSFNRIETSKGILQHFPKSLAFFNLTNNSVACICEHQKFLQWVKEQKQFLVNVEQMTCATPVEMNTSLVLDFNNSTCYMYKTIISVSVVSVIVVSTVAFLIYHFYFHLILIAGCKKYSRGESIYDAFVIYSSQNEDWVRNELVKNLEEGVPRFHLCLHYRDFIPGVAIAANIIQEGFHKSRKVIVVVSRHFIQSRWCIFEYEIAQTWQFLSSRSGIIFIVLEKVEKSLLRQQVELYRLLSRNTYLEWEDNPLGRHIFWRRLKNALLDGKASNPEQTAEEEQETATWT
In short: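 C57BL/6 bone marrow DCs ± compound (5 μg/mL) were treated ± LPS, pulsed with OVA peptide, and cocultured 3 days with naive OT-II CD4+ T cells. IL-17A was measured by ELISA. Responses were normalized to the LPS response at 10, 100 and 300 nM OVA. Values are mean ± SEM, pooled from four experiments.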

[3] = target: T1, Toll-like receptor 4 (Mus musculus); test: Inhibition of TLR4 in C57BL/6 mouse BMDC assessed as reduction of LPS-induced TNF-alpha production at 5 ug/mL preincubated for 2 hrs prior to LPS challenge measured after 24 hrs by ELISA
In short: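 C57BL/6 bone marrow DCs were generated in complete RPMI with 10 ng/mL GM-CSF. They were preincubated ± compound at 5 μg/mL for 2 h, then stimulated with LPS for 24 h. TNF-α, IL-6 and IL-23 in conditioned medium were measured by ELISA. Values are means of triplicates ± SEM pooled from 4 experiments.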

Mus musculus [4] = test: (§1) Antiinflammatory activity in DBA/1 mouse assessed as reduction in number of PMA/ionomycin-stimulated gammadelta+ T cells expressing IL-17 at 50 ug/kg, sc administered 2 days prior to collagen challenge continued till day 21 post collagen challenge by flow cytometric analysis relative to control; assay type: functional, organism-based; settings: T-cell
In short: (§2)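 CIA mice given test agent (1 μg/dose) or PBS subcutaneously on days −2, 0 and 21. Draining lymph node cells (10^6/mL) in complete RPMI were stimulated ± 50 ng/mL PMA plus 500 ng/mL ionomycin, with 10 μg/mL brefeldin A for 5 h at 37 °C. Cells were surface-stained for CD4, CD8 and γδ, fixed and permeabilized, then stained for intracellular IFNγ and IL-17A. Gating used isotype controls. Cell numbers per individual mouse; naive n = 7, treated groups n = 13.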

Mus musculus [5] = test: as §1, with “mouse collagen-induced arthritis model” for “mouse”, “CD4+” for “gammadelta+”; assay type: functional, organism-based; settings: T-cell; in short: as §2
Mus musculus [6] = test: Antiinflammatory activity in DBA/1 mouse collagen-induced arthritis model assessed as reduction in number of gammadelta+ T cells at 50 ug/kg, sc administered 2 days prior to collagen challenge continued till day 21 post collagen challenge; assay type: functional, organism-based; settings: T-cell
In short: (§3)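 Dosing was 1 μg/dose or PBS given subcutaneously on days −2, 0 and 21 of CIA. Total, CD4+, CD8+ and γδ T cell numbers in draining lymph nodes were counted by flow cytometry for each mouse. Naive mice not exposed to collagen served as a further control (naive n = 7; PBS and treated n = 13).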

Mus musculus [7] = test: Antiinflammatory activity in DBA/1 mouse collagen-induced arthritis model assessed as reduction in number of CD8+ T cells at 50 ug/kg, sc administered 2 days prior to collagen challenge continued till day 21 post collagen challenge; assay type: functional, organism-based; settings: T-cell; in short: as §3
Mus musculus [8] = test: Antiinflammatory activity in DBA/1 mouse collagen-induced arthritis model assessed as reduction in number of CD4+ T cells at 50 ug/kg, sc administered 2 days prior to collagen challenge continued till day 21 post collagen challenge; assay type: functional, organism-based; settings: T-cell; in short: as §3
Mus musculus [9] = test: Antiinflammatory activity in DBA/1 mouse collagen-induced arthritis model assessed as reduction in total number of DLN cells at 50 ug/kg, sc administered 2 days prior to collagen challenge continued till day 21 post collagen challenge; assay type: functional, organism-based; in short: as §3
Mus musculus [10] = test: Antiinflammatory activity in DBA/1 mouse collagen-induced arthritis model assessed as reduction of disease incidence at 50 ug/kg, sc administered 2 days prior to collagen challenge continued till day 21 post collagen challenge; assay type: functional, organism-based
In short: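 Collagen-induced arthritis mice were dosed subcutaneously (1 μg/dose) or given PBS on days −2, 0 and 21. Arthritis was scored clinically and hind paw width measured. Incidence was the % of mice with severity score ≥2 (cumulative) or ≥4 (high score). Results are mean ± SEM. Scores n = 13 per group, pooled from two experiments; paw width n = 7, from a single experiment.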

TLR2/TLR6 (Mus musculus) = TLR2/TLR6 (Mus musculus) (UniProt Q9QUN7+Q9EPW9); test: Inhibition of TLR2/6 in BALB/c mouse BMDM assessed as downregulation of BLP-stimulated IL-6 level at 5 ug/ml preincubated for 18 hrs followed by BLP challenge measured after 24 hrs by ELISA relative to control; assay type: protein-complex assay
In short: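 BALB/c male bone marrow macrophages were differentiated 7 days with L929 supernatant (≥99% CD11b+/F4/80+). Cells were plated at 2 × 10^5/well in triplicate, rested overnight, and given compounds at 5 μg/mL for 18 h. They were then stimulated with 100 ng/mL S. minnesota LPS, 10 ng/mL Pam3CSK4 (BLP) or 0.01 μM CpG for 24 h. Supernatant IL-12p40 and IL-6 were measured by ELISA (sensitivity 16 pg/mL).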

fold change (FC) (Mus musculus [1]): 0.736
inhibition [2]: Active
inhibition [3]: Active
inhibition (TLR2/TLR6 (Mus musculus)): inactive
SMILES: CN(C)CCS(=O)(=O)Cc1ccc(Br)cc1
Activity (Mus musculus [4]): Active
Activity (Mus musculus [5]): Active
Activity (Mus musculus [6]): Active
Activity (Mus musculus [7]): Active
Activity (Mus musculus [8]): Active
Activity (Mus musculus [9]): Active
Activity (Mus musculus [10]): Active
